# Source: PubChem BioAssay
# T cruzi HTS: inhibitors of intracellular Trypanosoma cruzi, primary screen, cell-based, plate reader, single point, set 2 | intracellular Trypanosoma cruzi in host cells | activity score (inhibition), % at 5.01 µM | actives 4.9% (n = 22,000) | AID 651903, 2012; in the data active = activity score above about 55%;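 also: parasites and compound incubated about four days before reading; 0% = median of neutral control wells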
# A1 apoptosis 2: A1 inhibitors via caspase activation, primary screen, cell-based, luminescence, HTS, two replicates; 24,000 tested, under 10 active; caspase activation, % (no concentration beside the values); MEF A1-2A-BIM cells, caspase-Glo luminescence, 3 h; percent of clofoctol response, DMSO zero; in the data active = caspase activation above about 5.9%
#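 Test system – A1-2A-BIM-expressing MEF cells · Input – 2500 cells/well · Medium – RPMI-1640 growth medium with 10% FBS · Compound dosing – 50 nL pinned compound · Timing – 3 h compound exposure at 37 °C · Technique – Caspase-Glo luminescence (DEVD substrate) · Evaluation – Caspase-3/7 activity from luminescence increase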
# INS-1E rescue: protection of INS-1E cells from cytokine death, primary screen, ATP luminescence, single point. INS-1E cytokine-induced death, 48 h; normalised: neutral wells 0, positive control 100. protection from cytokine-induced ATP loss, % at 10 µM. actives 0.1% (n = 20,000);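 active = mean replicate protection from cytokine-induced ATP loss at least 50% and at least 75% of replicates each reaching 50%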
#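 Assay system – rat INS-1E insulinoma cell line · Quantity – 8000 cells per well · Buffer or medium – RPMI without phenol red, 5% FBS · Schedule – 48 h co-treatment, 10 min post-lysis read · Technique – luminescent ATP assay (CellTiter-Glo)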
# Numbers without * were called inactive; u = inconclusive; x = no result given. Only a selection was taken, and hits are over-represented in it overall.
SMILES,T cruzi HTS,A1 apoptosis 2,INS-1E rescue
C[C@H](CO)N1C[C@H](C)[C@@H](CN(C)Cc2ccc(Oc3ccccc3)cc2)Oc2c(NC(=O)Nc3ccc4c(c3)OCO4)cccc2C1=O,27.5,x,-45.7
O=C(NO)c1cccc(C(=O)N/N=C/c2ccc(O)c(O)c2)c1,-27.8,0.1,0.6
Cc1noc(C)c1S(=O)(=O)Nc1ccc2c(c1)C(=O)N([C@H](C)CO)C[C@@H](C)[C@H](CN(C)Cc1ccc(C(=O)Nc3ccccc3N)cc1)O2,51.7,0.7,-7.0
Cc1ccc(S(=O)(=O)N(C)C[C@@H]2OCCCC[C@H](C)Oc3ccc(NC(=O)Nc4ccc(C(F)(F)F)cc4)cc3C(=O)N([C@@H](C)CO)C[C@@H]2C)cc1,x,-2.0,x
C[C@H](CO)N1C[C@H](C)[C@@H](CN(C)S(=O)(=O)c2cccs2)Oc2c(NC(=O)c3nc4ccccc4s3)cccc2C1=O,57.1*,-0.4,-6.3
COc1ccc(NC(=O)Nc2ccc3c(c2)C(=O)N([C@H](C)CO)C[C@H](C)[C@H](CN(C)Cc2ccc(Cl)c(Cl)c2)OCCCC[C@@H](C)O3)cc1,63.8*,x,-27.5
COc1ccc(NC(=O)Nc2ccc3c(c2)C(=O)N([C@H](C)CO)C[C@H](C)[C@@H](CN(C)Cc2ccc(Cl)c(Cl)c2)OCCCC[C@@H](C)O3)cc1,59.4*,1.5,-45.5
C[C@@H]1CN([C@@H](C)CO)C(=O)c2cc(NS(=O)(=O)c3ccc(Cl)cc3)ccc2O[C@@H](C)CCCCO[C@@H]1CN(C)C(=O)Nc1cccc2ccccc12,x,-0.4,x
Cc1ccc(S(=O)(=O)Nc2ccc3c(c2)CC(=O)N([C@H](C)CO)C[C@@H](C)[C@@H](CN(C)S(=O)(=O)c2ccccc2)O3)cc1,69.1*,x,1.5
O=C(N=NC=C1C=CN(O)C=C1)c1ccccc1O,-4.8,-1.2,-34.6
C[C@@H]1CN([C@@H](C)CO)C(=O)Cc2cc(NC(=O)NC3CCCCC3)ccc2O[C@H]1CN(C)Cc1ccc(C(=O)Nc2ccccc2N)cc1,x,0.0,x
CN(C)CCCOc1ccc(/C=N/NC(=O)CCCCC(=O)NO)cc1,30.1,1.2,-8.0
C[C@@H]1CN([C@@H](C)CO)C(=O)Cc2cc(NC(=O)Nc3ccc(C(F)(F)F)cc3)ccc2O[C@H]1CN(C)S(=O)(=O)c1ccc(Cl)cc1,x,0.5,x
O=C(CCCCC(=O)N/N=C/c1ccc(Br)cc1)NO,x,-0.3,x
Cc1ccc(S(=O)(=O)N(C)C[C@@H]2OCCCC[C@@H](C)Oc3ccc(NC(=O)Nc4ccc(C(F)(F)F)cc4)cc3C(=O)N([C@H](C)CO)C[C@@H]2C)cc1,70.0*,x,-22.9
O=C(CCCCCCC(=O)N/N=C/c1ccoc1)NO,x,1.5,x
O=C(CCCCCCC(=O)N/N=C/c1ccc(OCCO)cc1)NO,6.3,x,115.8*
C[C@H]1CN([C@@H](C)CO)C(=O)Cc2cc(NC(=O)Cc3ccccc3)ccc2O[C@@H]1CN(C)Cc1ccc(Oc2ccccc2)cc1,63.0*,x,-29.8
C#CCOc1ccc(/C=N/NC(=O)c2ccccn2)cc1,-30.4,-10.5,-15.7
O=C(CCCCCCC(=O)Nc1ccccc1O)N/N=C/c1coc2ccccc2c1=O,-19.0,x,-1.2
C[C@H]1CN([C@@H](C)CO)C(=O)c2cc(N(C)C)ccc2O[C@@H]1CN(C)Cc1ccc(C(=O)Nc2ccccc2N)cc1,33.8,x,29.3
COC(=O)CCCCCCC(=O)N/N=C/[C@H](O)[C@@H](O)[C@H](O)[C@H](O)CO[C@H]1O[C@H](CO)[C@H](O)[C@H](O)[C@H]1O,-12.4,1.1,-7.2
CC(C)(C)OC(=O)CC[C@]12N=C(c3ccc(OCCCO)cc3)O[C@H]1c1ccccc1CN(CCS(=O)(=O)c1ccccc1)C2=O,x,0.5,x
COc1ccc(O)c(/C=N/NC(=O)c2ccccc2O)c1,45.4,-2.7,-131.9
C[C@@H]1CN([C@H](C)CO)C(=O)Cc2cc(NC(=O)Nc3ccc(F)cc3)ccc2O[C@@H]1CN(C)Cc1ccc(C(F)(F)F)cc1,60.2*,1.1,-76.3
SMILES,T cruzi HTS,A1 apoptosis 2,INS-1E rescue
C[C@@H]1CN([C@H](C)CO)C(=O)Cc2cc(NC(=O)C3CC3)ccc2O[C@H]1CN(C)Cc1ccc(C(=O)Nc2ccccc2N)cc1,19.3,x,-1.7
C[C@@H]1CN([C@@H](C)CO)C(=O)Cc2cc(NC(=O)Nc3ccccc3)ccc2O[C@@H]1CN(C)Cc1ccc(C(=O)Nc2ccccc2N)cc1,u,x,-14.1
COC(=O)[C@]1(CCC(=O)OC(C)(C)C)N=C(c2ccc(OCCCO)cc2)O[C@@H]1c1ccccc1CN=[N+]=[N-],x,0.3,x
Cc1noc(C)c1S(=O)(=O)Nc1ccc2c(c1)CC(=O)N([C@@H](C)CO)C[C@H](C)[C@H](CN(C)Cc1ccc(Cl)c(Cl)c1)O2,54.6,x,-25.4
C[C@H]1CN([C@@H](C)CO)C(=O)c2cccc(NC(=O)c3nc4ccccc4s3)c2O[C@H]1CN(C)Cc1ccc(C(F)(F)F)cc1,48.7,0.9,-48.5
O=C(CCCCC(=O)N/N=C/c1ccc(Br)s1)NO,x,-0.9,x
[N-]=[N+]=NC[C@H](Cc1ccccc1)NC(=O)c1ccccc1,x,-1.2,x
Cc1ccc(S(=O)(=O)N(C)C[C@@H]2Oc3ccc(NC(=O)c4ccncc4)cc3C(=O)N([C@H](C)CO)C[C@@H]2C)cc1,63.2*,x,-0.8
COc1ccc(/C=N/NC(=O)CCCCCCC(=O)Nc2ccccc2O)cc1,-11.1,-0.2,9.5
COC(=O)CCCCCCC(=O)N/N=C/c1ccc(N(C)C)cc1,0.6,1.0,5.1
C[C@H]1CN([C@@H](C)CO)C(=O)c2cccc(NC(=O)c3nc4ccccc4s3)c2O[C@H]1CN(C)Cc1ccc(-c2ccccc2)cc1,22.8,-0.8,-23.3
C[C@H](CO)N1C[C@H](C)[C@@H](CN(C)C(=O)Nc2ccc(C(F)(F)F)cc2)OCCCC[C@H](C)Oc2ccc(NS(=O)(=O)c3ccc(Cl)cc3)cc2C1=O,x,-1.6,x
C=C(C)[C@@H]1CC=C(/C=N/NC(=O)CCCCC(=O)NO)CC1,26.7,x,2.9
O=C(N/N=C/Cc1ccccc1)c1ccccn1,7.5,-2.2,5.0
O=C(CCCCCCC(=O)Nc1ccccc1O)N/N=C/c1ccc(Br)cc1,4.9,x,-2.8
C[C@H]1CN([C@@H](C)CO)C(=O)Cc2cc(NC(=O)Cc3ccccc3)ccc2O[C@@H]1CN(C)Cc1ccc(-c2ccccc2)cc1,64.3*,x,-19.1
